From paper PMC8530978 (Bioorganic chemistry, 2021)

What was measured:
[1] = system: NCI sixty human tumor cell line panel; assay: NCI sixty human tumor cell line panel, single dose 10 μM; assay type: cell-based; conditions: for Mean % growth at 10 μM: mean growth percent over NCI 60 panel, single dose 10 μM; for activity at 10 µM: read-out: Mean % growth at 10 μM; for growth inhibition activity (in words): NCI 60 single dose 10 μM
HDAC8 = molecular target: T1, HDAC8 (Homo sapiens, UniProt Q9BY41); assay: HDAC-Glo inhibitor testing with recombinant HDAC8; assay type: biochemical; conditions: for remaining activity at 100 µM: read-out: HDAC8 activity remaining
T1 sequence (Q9BY41 1-377): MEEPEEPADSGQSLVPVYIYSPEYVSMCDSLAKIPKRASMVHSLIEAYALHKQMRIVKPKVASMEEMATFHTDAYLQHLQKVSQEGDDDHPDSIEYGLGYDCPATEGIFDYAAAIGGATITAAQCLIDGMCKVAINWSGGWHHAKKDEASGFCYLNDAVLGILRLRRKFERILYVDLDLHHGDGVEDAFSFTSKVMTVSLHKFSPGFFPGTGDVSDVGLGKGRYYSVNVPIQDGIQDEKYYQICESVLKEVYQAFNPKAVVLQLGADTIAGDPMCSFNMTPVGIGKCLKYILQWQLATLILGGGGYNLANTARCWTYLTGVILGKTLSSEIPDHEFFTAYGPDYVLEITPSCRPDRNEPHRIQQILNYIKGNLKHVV

HDAC3 = HDAC3 (Homo sapiens, UniProt O15379); assay: HDAC-Glo inhibitor testing with recombinant HDAC3; assay type: biochemical
Sequence of HDAC3 (O15379 whole entry): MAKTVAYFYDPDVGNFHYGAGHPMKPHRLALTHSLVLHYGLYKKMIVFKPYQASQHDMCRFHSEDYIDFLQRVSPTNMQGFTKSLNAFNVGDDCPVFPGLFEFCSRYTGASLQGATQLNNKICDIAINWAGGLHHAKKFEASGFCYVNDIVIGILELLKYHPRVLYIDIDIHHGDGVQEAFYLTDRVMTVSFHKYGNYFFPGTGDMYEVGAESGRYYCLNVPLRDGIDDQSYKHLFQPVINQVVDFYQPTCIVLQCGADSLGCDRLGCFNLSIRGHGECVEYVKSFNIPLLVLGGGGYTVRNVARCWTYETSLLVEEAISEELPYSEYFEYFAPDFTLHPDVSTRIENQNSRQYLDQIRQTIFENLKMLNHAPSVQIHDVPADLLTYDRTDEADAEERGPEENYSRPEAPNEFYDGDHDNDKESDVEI
Sequence of HDAC3 (Q9Y618 395-489 partner limits assumed): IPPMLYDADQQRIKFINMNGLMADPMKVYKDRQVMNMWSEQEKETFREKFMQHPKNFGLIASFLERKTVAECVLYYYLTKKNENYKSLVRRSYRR

HDAC6 = molecular target: T2, HDAC6 (Homo sapiens, UniProt Q9UBN7); assay: HDAC-Glo inhibitor testing with recombinant HDAC6; assay type: biochemical
T2 sequence (Q9UBN7 1-1215): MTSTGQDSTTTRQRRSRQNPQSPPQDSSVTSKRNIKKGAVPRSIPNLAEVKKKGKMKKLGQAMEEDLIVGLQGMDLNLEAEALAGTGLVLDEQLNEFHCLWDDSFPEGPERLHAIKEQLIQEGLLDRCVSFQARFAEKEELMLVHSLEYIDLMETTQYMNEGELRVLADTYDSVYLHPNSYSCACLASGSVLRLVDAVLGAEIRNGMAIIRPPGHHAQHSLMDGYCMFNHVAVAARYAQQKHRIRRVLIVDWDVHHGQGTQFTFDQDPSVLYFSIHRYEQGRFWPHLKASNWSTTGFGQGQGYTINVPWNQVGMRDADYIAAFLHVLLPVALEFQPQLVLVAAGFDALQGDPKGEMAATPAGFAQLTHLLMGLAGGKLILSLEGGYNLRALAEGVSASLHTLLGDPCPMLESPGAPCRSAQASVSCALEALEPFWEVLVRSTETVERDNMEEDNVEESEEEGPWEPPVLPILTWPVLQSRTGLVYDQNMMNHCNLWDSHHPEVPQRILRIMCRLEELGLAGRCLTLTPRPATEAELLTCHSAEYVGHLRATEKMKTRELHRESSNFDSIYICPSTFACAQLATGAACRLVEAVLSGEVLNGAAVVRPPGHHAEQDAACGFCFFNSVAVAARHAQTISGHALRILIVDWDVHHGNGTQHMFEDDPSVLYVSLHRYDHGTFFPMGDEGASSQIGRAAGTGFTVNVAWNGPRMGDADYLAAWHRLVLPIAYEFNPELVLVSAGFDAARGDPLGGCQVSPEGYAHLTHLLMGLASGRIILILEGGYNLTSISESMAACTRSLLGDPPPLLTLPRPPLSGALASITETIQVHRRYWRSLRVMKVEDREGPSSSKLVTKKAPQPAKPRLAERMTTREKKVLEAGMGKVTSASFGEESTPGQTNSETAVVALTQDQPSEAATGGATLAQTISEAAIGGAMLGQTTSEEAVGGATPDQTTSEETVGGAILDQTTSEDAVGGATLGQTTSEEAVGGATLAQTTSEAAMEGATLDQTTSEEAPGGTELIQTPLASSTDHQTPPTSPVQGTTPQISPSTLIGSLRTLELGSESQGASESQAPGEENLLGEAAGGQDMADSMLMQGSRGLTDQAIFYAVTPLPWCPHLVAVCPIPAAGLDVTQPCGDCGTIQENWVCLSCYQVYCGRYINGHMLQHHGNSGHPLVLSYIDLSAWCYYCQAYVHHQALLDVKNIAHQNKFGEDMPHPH

HDAC2 = HDAC2 (Homo sapiens, UniProt Q92769); assay: HDAC-Glo inhibitor testing with recombinant HDAC2; assay type: biochemical
Sequence of HDAC2 (Q92769 whole entry): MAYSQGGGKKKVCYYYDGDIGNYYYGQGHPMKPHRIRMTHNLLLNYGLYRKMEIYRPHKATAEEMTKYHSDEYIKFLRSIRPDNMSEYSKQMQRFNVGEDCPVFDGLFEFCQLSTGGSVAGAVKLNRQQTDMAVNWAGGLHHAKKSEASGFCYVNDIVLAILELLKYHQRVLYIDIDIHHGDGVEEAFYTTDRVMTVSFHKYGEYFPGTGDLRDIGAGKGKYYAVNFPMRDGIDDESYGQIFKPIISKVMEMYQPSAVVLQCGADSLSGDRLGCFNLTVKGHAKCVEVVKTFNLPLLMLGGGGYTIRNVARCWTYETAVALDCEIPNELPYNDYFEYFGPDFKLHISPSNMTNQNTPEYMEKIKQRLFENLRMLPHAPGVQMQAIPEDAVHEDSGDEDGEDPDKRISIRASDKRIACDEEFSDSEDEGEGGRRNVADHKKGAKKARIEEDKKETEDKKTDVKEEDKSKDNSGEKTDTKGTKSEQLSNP

HDAC1 = HDAC1 (Homo sapiens, UniProt Q13547); assay: HDAC-Glo inhibitor testing with recombinant HDAC1; assay type: biochemical
Sequence of HDAC1 (Q13547 whole entry): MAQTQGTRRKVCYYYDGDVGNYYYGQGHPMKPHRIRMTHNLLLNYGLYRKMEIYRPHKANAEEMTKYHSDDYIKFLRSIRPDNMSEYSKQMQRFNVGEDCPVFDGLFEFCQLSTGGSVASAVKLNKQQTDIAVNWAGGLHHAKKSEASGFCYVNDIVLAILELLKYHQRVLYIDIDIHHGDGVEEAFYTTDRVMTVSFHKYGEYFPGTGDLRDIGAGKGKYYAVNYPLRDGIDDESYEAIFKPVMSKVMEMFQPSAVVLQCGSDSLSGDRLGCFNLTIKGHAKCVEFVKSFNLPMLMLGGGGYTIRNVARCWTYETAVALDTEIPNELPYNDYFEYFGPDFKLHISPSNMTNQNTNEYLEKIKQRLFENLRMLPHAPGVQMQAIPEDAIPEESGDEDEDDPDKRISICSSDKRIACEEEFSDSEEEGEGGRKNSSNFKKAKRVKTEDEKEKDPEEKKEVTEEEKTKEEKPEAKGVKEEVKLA

[2] = system: mitotic spindle of HeLaM cells; assay type: cell-based; conditions: compound 10 μM + MG132 + ZM447439 (DMSO+MG132+ZM447439 3%)
HeLaM cells = assay: Flow cytometry cell cycle analysis; assay type: cell-based; conditions: 72 hr post treatment (DMSO 14%)
Summary of the method: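 5 × 10^5 HeLaM cells plated, treated next day with test compound or DMSO for 24, 48 or 72 h. All cells (floating and attached) collected and fixed in 70% ethanol (final). […] 10 μg/ml, 30 min, 37 °C, then propidium iodide in PBS + 2% FBS. SubG1 gated; subG1 excluded before modeling live-cell cycle distribution.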

Row | Molecule | activity at 10 µM ([1]; Homo sapiens) | further results
1 | O=C(Cc1ccc(/C=C/C(=O)c2ncc[nH]2)cc1)Nc1ccc(S(F)(F)(F)(F)F)cc1 [IPE-10, (E)-2-(-4(3-(1H-imidazol-2-yl)-3-oxoprop-1-en-1-yl)phenyl)-N-(4-pentafluorosulfaneyl)acetamide] | – | Mean % growth at 10 μM [1]: 64.07%
2 | Cn1ccnc1C(=O)/C=C/c1ccc(CC(=O)Nc2ccc(Cl)cc2)cc1 [IPE-17, (E)-N-(4-chlorophenyl)-2-(4-(3-(1-methyl-1H-imidazol-2-yl)-3-oxoprop-1-en-1-yl)phenyl)acetamide] | 19.3% | –
3 | O=C(Cc1ccc(/C=C/C(=O)c2ncc[nH]2)cc1)Nc1cc(F)c(F)c(F)c1 [IPE-12, (E)-2-(-4(3-(1H-imidazol-2-yl)-3-oxoprop-1-en-1-yl)phenyl)-N-(3,4,5-trifluorophenyl)acetamide] | 51.1% | –
4 | CCn1ccnc1C(=O)/C=C/c1ccc(CC(=O)Nc2ccc(F)cc2)cc1 [IPE-21, (E)-2-(4-(3-(1-Ethyl-1H-imidazol-2-yl)-3-oxoprop-1-en-1-yl)phenyl)-N-(4-fluorophenyl)acetamide] | 29.2% | –
5 | O=C(Cc1ccc(C(O)CC(=O)c2ccccc2O)cc1)Nc1ccccc1 (stereo not drawn) [HPE-34, 2-(4-(1-Hydroxy-3-(2-hydroxyphenyl)-3-oxopropyl)phenyl)-N-phenylacetamide] | 89.6% | –
6 | O=C(Cc1ccc(/C=C/C(=O)c2ncc[nH]2)cc1)Nc1c(F)c(F)c(F)c(F)c1F [IPE-13, (E)-2-(-4(3-(1H-imidazol-2-yl)-3-oxoprop-1-en-1-yl)phenyl)-N-(perfluorophenyl)acetamide] | 91.8% | –
7 | O=C(Cc1ccc(/C=C/C(=O)c2ccccc2O)cc1)Nc1cccc2ccccc12 [HPE-36, (E)-2-(4-(3-(2-Hydroxyphenyl)-3-oxoprop-1-en-1-yl)phenyl)-N-(naphthalen-1-yl)acetamide] | 96.2% | –
8 | O=C(Cc1ccc(CCC(=O)c2ncc[nH]2)cc1)Nc1ccccc1 [IPE-28, 2-(4-(3-(1H-imidazol-2-yl)-3-oxopropyl)phenyl)-N-phenylacetamide] | 92.8% | growth inhibition activity (in words) [1]: virtually inactive
9 | C#Cc1ccc(NC(=O)Cc2ccc(/C=C/C(=O)c3nccn3C)cc2)cc1 [IPE-27, (E)-N-(4-Ethynylphenyl)-2-(4-(3-(1-methyl-1H-imidazol-2-yl)-3-oxoprop-1-en-1-yl)phenyl)acetamide] | 53.5% | IC50 (HDAC8): 12 ± 1 µM; remaining activity at 100 µM (HDAC8): 20 to 60%; IC50 (HDAC3): > 100 µM; IC50 (HDAC6): > 100 µM; IC50 (HDAC2): > 100 µM; IC50 (HDAC1): > 100 µM
10 | O=C(Cc1ccc(/C=C/C(=O)c2ncc[nH]2)cc1)Nc1ccc(C(F)(F)F)cc1 [IPE-11, (E)-2-(4-(3-(1H-Imidazole-2-yl)-3-oxoprop-1-en-1-yl)phenyl)-N-(4-(trifluoromethyl)phenyl)acetamide] | 23.5% | –
11 | CN(C)c1ccc(NC(=O)Cc2ccc(/C=C/C(=O)c3ccccc3O)cc2)cc1 [HPE-35, (E)-N-(4-(Dimethylamino)phenyl)-2-(4-(3-(2-hydroxyphenyl)-3-oxoprop-1-en-1-yl)phenyl)acetamide] | 85.9% | –
12 | O=C(Cc1ccc(/C=C/C(=O)c2nccn2Cc2ccccc2)cc1)Nc1ccc(F)cc1 [IPE-20, (E)-2-(4-(3-(1-Benzyl-1H-imidazol-2-yl)-3-oxoprop-1-en-1-yl)phenyl)-N-(4-fluorophenyl)acetamide] | 54.7% | –
13 | O=C(Cc1ccc(/C=C/C(=O)c2ncc[nH]2)cc1)Nc1ccccc1 [IPE-1, (E)-2-(4-(3-(1H-Imidazol-2-yl)-3-oxoprop-1-en-1-yl)phenyl)-N-phenylacetamide] | 45.3% | inhibition at 10 µM ([1]; Homo sapiens, read-out: growth inhibition at 10 μM): > 50%
14 | O=C(Cc1ccc(/C=C/C(=O)c2ncccn2)cc1)Nc1ccccc1 [PPE-31, (E)-2-(4-(3-Oxo-3-(pyrimidin-2-yl)prop-1-en-1-yl)phenyl)-N-phenylacetamide] | 99.1% | –
15 | O=C(Cc1ccc(/C=C/C(=O)c2ncc[nH]2)cc1)Nc1cccc2ccccc12 [IPE-6, (E)-2-(4-(3-(1H-imidazol-2-yl)-3-oxoprop-1-en-1-yl)phenyl)-N-(naphthalen-1-yl)acetamide] | 76.3% | –
16 | O=C(Cc1ccc(/C=C/C(=O)c2ccccc2O)cc1)Nc1ccccc1 [HPE-32, (E)-2-(4-(3-(2-Hydroxyphenyl)-3-oxoprop-1-en-1-yl)phenyl)-N-phenylacetamide] | 85.9% | –
17 | O=C(Cc1ccc(/C=C/C(=O)c2nccs2)cc1)Nc1ccccc1 [TPE-30, (E)-2-(4-(3-Oxo-3-(thiazol-2-yl)prop-1-en-1-yl)phenyl)-N-phenylacetamide] | 84.3% | growth inhibition activity (in words) [1]: inactive
18 | Cn1ccnc1C(=O)C1CC1c1ccc(CC(=O)Nc2ccc(Br)cc2)cc1 (stereo not drawn) [IPE-29, N-(4-bromophenyl)-2-(4-(2-(1-methyl-1H-imidazole-2-carbonyl)cyclopropyl)phenyl)acetamide] | 98.7% | remaining activity at 100 µM (HDAC8): 20 to 60%; growth inhibition activity (in words) [1]: virtually inactive
19 | CN1CCc2c(c3ccccc3n2Cc2ccc(C(=O)NO)cc2)C1 [Tubastatin A, reference compound] | – | spindle collapse [2]: did not produce the same aberrant spindle; subG1 population (HeLaM cells): little effect on subG1
20 | Cn1ccnc1C(=O)/C=C/c1ccc(CC(=O)NC2CCCCC2)cc1 [IPE-15, (E)-N-Cyclohexyl-2-(4-(3-(1-methyl-1H-imidazol-2-yl)-3-oxoprop-1-en-1-yl)phenyl)acetamide] | 57.7% | –
21 | CN(C)c1ccc(NC(=O)Cc2ccc(/C=C/C(=O)c3ncc[nH]3)cc2)cc1 [IPE-5, (E)-2-(4-(3-(1H-imidazol-2-yl)-3-oxoprop-1-en-1-yl)phenyl)-N-(4-(dimethylamino)phenyl)acetamid] | 52.1% | –
22 | O=C(Cc1ccc(/C=C/C(=O)c2ncc[nH]2)cc1)NC1CCCCC1 [IPE-2, (E)-2-(4-(3-(1H-Imidazol-2-yl)-3-oxoprop-1-en-1-yl)phenyl)-N-cyclohexylacetamide] | 70% | growth inhibition activity (in words) [1]: almost completely inactive
23 | 4-(3-(2-Hydroxyphenyl)-3-oxopropyl)phenyl)-N-(naphthalen-1-yl)acetamide [HPE-33] | – | Mean % growth at 10 μM [1]: 91.98%
24 | Cn1ccnc1C(=O)/C=C/c1ccc(CC(=O)Nc2ccc(C(F)(F)F)cc2)cc1 [IPE-23, (E)-2-(4-(3-(1-methyl-1H-imidazol-2-yl)-3-oxoprop-1-en-1-yl)phenyl)-N-(4-(trifluoromethyl)phenyl)acetamide] | 13% | –
25 | O=C(Cc1ccc(/C=C/C(=O)c2ncc[nH]2)cc1)Nc1cc(C(F)(F)F)cc(C(F)(F)F)c1 [IPE-14, (E)-2-(-4(3-(1H-imidazol-2-yl)-3-oxoprop-1-en-1-yl)phenyl)-N-(bis(3,5-trifluoromethyl)phenyl)acetamide] | – | Mean % growth at 10 μM [1]: 77.21%
26 | COc1ccc(NC(=O)Cc2ccc(/C=C/C(=O)c3ncc[nH]3)cc2)cc1 [IPE-4, (E)-2-(4-(3-(1H-imidazol-2-yl)-3-oxoprop-1-en-1-yl)phenyl)-N-(4-methoxyphenyl)acetamide] | 66.8% | –
